Laboratory results published in publication PMC6690761 (Bioorganic & medicinal chemistry letters, 2019).

Target: T1, murine PDS (Mus musculus, UniProt Q9R155)
T1 sequence (Q9R155 1-780): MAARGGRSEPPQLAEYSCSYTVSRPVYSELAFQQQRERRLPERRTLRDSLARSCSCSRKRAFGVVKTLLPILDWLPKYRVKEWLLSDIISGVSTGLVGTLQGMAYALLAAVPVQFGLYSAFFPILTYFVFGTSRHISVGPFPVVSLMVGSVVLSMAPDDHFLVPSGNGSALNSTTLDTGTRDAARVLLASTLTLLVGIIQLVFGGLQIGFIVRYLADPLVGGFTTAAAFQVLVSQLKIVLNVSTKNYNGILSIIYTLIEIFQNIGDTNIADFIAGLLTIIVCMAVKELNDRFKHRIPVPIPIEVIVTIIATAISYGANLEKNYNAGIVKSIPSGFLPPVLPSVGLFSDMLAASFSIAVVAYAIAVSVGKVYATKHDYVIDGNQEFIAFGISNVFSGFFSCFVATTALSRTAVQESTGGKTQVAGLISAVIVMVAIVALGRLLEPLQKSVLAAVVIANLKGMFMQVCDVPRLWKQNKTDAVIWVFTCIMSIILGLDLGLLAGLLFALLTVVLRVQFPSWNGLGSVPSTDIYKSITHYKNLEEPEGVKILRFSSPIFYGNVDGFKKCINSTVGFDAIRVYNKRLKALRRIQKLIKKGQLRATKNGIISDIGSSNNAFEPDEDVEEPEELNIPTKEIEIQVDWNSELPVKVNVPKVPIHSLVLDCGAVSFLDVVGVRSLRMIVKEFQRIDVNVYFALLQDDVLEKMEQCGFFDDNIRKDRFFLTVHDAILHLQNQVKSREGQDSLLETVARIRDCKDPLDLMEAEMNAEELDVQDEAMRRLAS
Experiment: functional cell-based assay of PDS-mediated Cl-/I- exchange
Settings: Fischer rat thyroid cells expressing murine PDS
Procedure, shortened: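 Fischer rat thyroid cells stably co-expressing murine pendrin and the halide-sensitive fluorescent protein EYFP-H148Q/I152L/F46L. Pendrin-mediated Cl–/I– exchange is followed through this halide-sensing fluorescent reporter. Inhibition is reported as IC50.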

PDS inhibition activity (in words)	Compound
minimal PDS inhibition activity	CCOC(=O)c1nn(C)c2c1CN(C(=O)Nc1ccc(Cl)cc1)CC2 [Compound 20]
minimal PDS inhibition activity	Cn1nc(C(=O)O)c2c1CCN(C(=O)Nc1ccc(Cl)cc1)C2 [Compound 21]
